According to ChEMBL document CHEMBL1148609, “Orally active purine-based inhibitors of the heat shock protein 90” (J Med Chem, 2006):
The source made the active and inactive calls. No cut-off for these calls is given here.

Legend:
[1] = (§1) Bioavailability in BALB/c mice at 100 mg/kg, po; assay type: ADME, organism-based; conditions: BALB/c, mouse, in vivo
In short: (§2)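 Balb/C mice, three dosed orally by gavage (5-20 mL/kg) and three intravenously; H3PO4 salts formulated as a phosphatidylcholine/water dispersion. Six blood samples collected, the last 4 h postdose. Plasma levels measured by HPLC (detection limit 0.5 µg/mL).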

[2] = system: Mus musculus; test: Tumor growth inhibition in murine xenograft model using N87 stomach cancer cell line at 200 mg/kg/day, po; assay type: functional, organism-based; conditions: NCI-N87
In short: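 Female nu/nu athymic mice, 6-8 weeks old, implanted sc in the flank with N87 tumor fragments (~2 mm³) or 5 × 10⁶ cells. Established tumors of 50-200 mm³ used, n = 6-10 per group. H3PO4 salt given orally at 1 × 200 or 2 × 100 mg/kg/day, 5 days/week; vehicle-dosed controls. Caliper volumes (l × w²)/2 taken twice weekly.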

[3] = Volume of distribution in BALB/c mice at 10 mg/kg, iv; assay type: ADME, organism-based; set-up: dose 10 mg/kg, route intravenous; conditions: mouse, in vivo, read-out: Vdss; in short: as §2
[4] = system: Mus musculus; test: Degradation of HER2 in murine N87 xenograft model at (2*200 mg/kg/day), po; assay type: functional, organism-based
In short: (§3)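 Mice bearing N87 gastric tumor xenografts (high HER-2) given the H3PO4 salt orally at 2 × 200 or 2 × 100 mg/kg/day for 3 days. Reference arm received 17-AAG ip at 90 mg/kg once daily. Animals sacrificed 24 h after the last dose and client proteins in tumor lysates assessed by Western blot.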

[5] = Tmax in BALB/c mice at 100 mg/kg, po; assay type: ADME, organism-based; set-up: dose 100 mg/kg, route oral; conditions: mouse, in vivo; in short: as §2
[6] = system: MCF7; test: Growth inhibition in breast cancer MCF7 cell line by MTS assay; assay type: functional, cell-based; conditions: Homo sapiens
In short: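 MCF-7 breast cancer cells exposed to compound for 5 days, then MTS added and formazan read at 490 nm. […] Values are the mean of at least three independent observations.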

[7] = Clearance in BALB/c mice at 10 mg/kg, iv; assay type: ADME, organism-based; set-up: dose 10 mg/kg, route intravenous; conditions: mouse, in vivo; in short: as §2
[8] = Half life in BALB/c mice at 100 mg/kg, po; assay type: ADME, organism-based; set-up: dose 100 mg/kg, route oral; conditions: mouse, in vivo; in short: as §2
[9] = Cmax in BALB/c mice at 100 mg/kg, po; assay type: ADME, organism-based; set-up: dose 100 mg/kg, route oral; conditions: mouse, in vivo; in short: as §2
[10] = system: Mus musculus; test: Degradation of pAKT in murine N87 xenograft model at (2*200 mg/kg/day), po; assay type: functional, organism-based; in short: as §3
[11] = system: Mus musculus; test: Upregulation of Hsp70 in murine N87 xenograft model at (2*200 mg/kg/day), po; assay type: functional, organism-based
[12] = system: Mus musculus; test: Degradation of pRaf in murine N87 xenograft model at (2*200 mg/kg/day), po; assay type: functional, organism-based; in short: as §3
[13] = system: Mus musculus; test: Degradation of pHER2 in murine N87 xenograft model at (2*200 mg/kg/day), po; assay type: functional, organism-based; in short: as §3
[14] = system: Mus musculus; test: Degradation of PI3K in murine N87 xenograft model at (2*200 mg/kg/day), po; assay type: functional, organism-based; in short: as §3
[15] = Half life in BALB/c mice at 10 mg/kg, iv; assay type: ADME, organism-based; set-up: dose 10 mg/kg, route intravenous; conditions: mouse, in vivo; in short: as §2
[16] = (§4) AUC in BALB/c mice at 100 mg/kg, po; assay type: ADME, organism-based, Plasma; set-up: dose 100 mg/kg, route oral; conditions: BALB/c, mouse, plasma; in short: as §2
[17] = system: Mus musculus; test: as §1; assay type: ADME, organism-based; conditions: in vivo; in short: as §2
[18] = system: Mus musculus; test: as §4; assay type: ADME, organism-based, Plasma; set-up: dose 100 mg/kg, route oral; conditions: in vivo; in short: as §2
[19] = target: Heat shock protein HSP 90-alpha (Homo sapiens) (UniProt P07900); test: Hsp90 inhibition measured as HER-2 degradation in MCF-7 cells
[20] = system: Mus musculus; test: Upregulation of Hsp70 in A549 tumor xenograft at 200 mg/kg, po; assay type: functional, organism-based; set-up: dose 200 mg/kg
In short: (§5)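 Female nu/nu athymic mice (6-8 weeks old) carrying subcutaneous A549 lung cancer xenografts received a single oral gavage dose of the H₃PO₄ salt (200 mg/kg), formulated as a phosphatidylcholine/water dispersion. Mice were sacrificed at 6, 24 or 48 h, and tumors were harvested. HER-2, pHER-2, pAKT, pRaf and Hsp70 levels were assessed by Western blot.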

[21] = system: Mus musculus; test: Degradation of pRaf in A549 tumor xenograft at 200 mg/kg, po; assay type: functional, organism-based; set-up: dose 200 mg/kg; in short: as §5
[22] = system: Mus musculus; test: Degradation of HER2 in A549 tumor xenograft at 200 mg/kg, po; assay type: functional, organism-based; set-up: dose 200 mg/kg; in short: as §5
[23] = system: Mus musculus; test: Degradation of pAKT in A549 tumor xenograft at 200 mg/kg, po; assay type: functional, organism-based; set-up: dose 200 mg/kg; in short: as §5
[24] = system: A549; test: Degradation of pHER2 in A549 tumor xenograft at 200 mg/kg, po; assay type: functional, organism-based; set-up: dose 200 mg/kg; conditions: Mus musculus; in short: as §5

With COc1ccc(I)c(Sc2nc3c(N)ncnc3n2CCCNC(C)C)c1 the bioavailability [1] was 55%, the Activity [2] was “Active” and the Vd [3] was 22 L/kg. For the same molecule, the Activity [4] was “Active”, the Tmax [5] was 0.5 h and the IC50 [6] was 0.6 µM. For the same molecule, the clearance [7] was 62 mL/min/kg, the half-life [8] was 1.5 h and the Cmax [9] was 4700 ng/mL. For the same molecule, the Activity [10] was “Active”, the Activity [11] was “Active” and the Activity [12] was “Active”. For the same molecule, the Activity [13] was “Active”, the Activity [14] was “inactive” and the half-life [15] was 4.2 h. For the same molecule, the AUC [16] was 7500 ng·h/mL.
For C#CCCCn1c(Sc2cc(OC)c(OC)c(OC)c2Cl)nc2c(N)nc(F)nc21, the IC50 [6] was 1.2 µM.
In the case of COc1ccc(I)c(Sc2nc3c(N)ncnc3n2CCNCC(C)(C)C)c1, the Activity [2] is reported as “Active” and the IC50 [6] is reported as 0.5 µM.
With CCC(C)NCCCn1c(Sc2cc(OC)ccc2I)nc2c(N)ncnc21 (stereo not drawn) the F [17] was 28%, the Activity [2] was “Active” and the Vd [3] was 3.4 L/kg. For the same molecule, the Tmax [5] was 0.5 h, the IC50 [6] was 0.2 µM and the half-life [8] was 0.7 h. It also gave a Cmax [9] of 4800 ng/mL, a half-life [15] of 1.3 h and an AUC [18] of 380 µg·min/mL.
Work on CCC(CC)NCCCn1c(Sc2cc(OC)ccc2I)nc2c(N)ncnc21 yielded an IC50 [6] of 0.2 µM.
For COc1ccc(I)c(Sc2nc3c(N)ncnc3n2CCNCC(C)C)c1, the IC50 [19] was 0.1 µM, the IC50 [6] was 0.2 µM and the Activity [20] was “Active”. The Activity [21] was “Active”, the Activity [22] was “Active” and the Activity [23] was “Active”. The Activity [24] was “Active”.
Work on C#CCCCn1c(Sc2cc(OC)ccc2I)nc2c(N)ncnc21 yielded an IC50 [6] of 0.7 µM.
For COc1ccc(I)c(Sc2nc3c(N)ncnc3n2CCCNC(C)(C)C)c1, the IC50 [6] was 0.2 µM.
